The results in this text go back to ChEMBL document CHEMBL4725393, “Prodrug Strategies to Improve the Solubility of the HCV NS5A Inhibitor Pibrentasvir (ABT-530)” (J Med Chem, 2020).

≈ marks a conversion by molar mass, not a printed value. Some results are limits rather than exact numbers.

Data set [1] in a line: Cmax in CD1 mouse assessed as pibrentasvir1 level at 6 mg/kg, po measured up to 24 hrs. Format: ADME, organism-based. Also noted: route oral, dose 6 mg/kg, time <=24. To be noted: in vivo. The method, boiled down: (§1)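 CD-1 mice with free access to food and water received an oral gavage of prodrug or PIB at 10 mL/kg in 0.2% HPMC. The dose was adjusted for prodrug MW to equal 6 mg/kg PIB. K2EDTA blood was drawn at 0.25, 0.5, 1, 3, 6, 9, 12 and 24 h. Plasma was spun at 3200 x g for 5 min at ~4°C and stored below -15°C. PIB and prodrug were measured; AUC in ng·h/mL, Cmax in ng/mL.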

Data set [2] can be described thus: Equilibrium solubility of compound at pH 7.4 incubated for 24 to 48 hrs by HPLC analysis. It counts as physicochemical. Particulars: buffer, time 24-48 hrs. The method, boiled down:
(§2)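 For equilibrium solubility, excess solid was added to 3–4 mL of medium, in triplicate. Suspension pH was read after equilibration. Solids were removed by centrifugation at 4000 rpm at 25 °C, and the supernatant was passed through a 0.45 µm filter, discarding the first 2 mL. The filtrate was quantified by HPLC against standard curves.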

A short description of data set [3]: Solubility in FeSSIF at pH 5. Format: physicochemical. The method, boiled down: as §2
Data set [4] is described as follows: Equilibrium solubility of compound at pH 1 incubated for 24 to 48 hrs by HPLC analysis. Format: physicochemical. Particulars: buffer, time 24-48 hrs. The method, boiled down:
as §2

Data set [5] can be described thus: Stability of compound at pH 1 assessed as prodrug remaining level at 125 ug/ml incubated for 24 hrs by HPLC analysis. Format: physicochemical. To be noted: buffer, pH 1, 24 h, at 125 µg/mL. Put shortly: (§3)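 A DMSO stock of about 1.25 mg/mL was diluted into 0.1 N HCl (pH 1) or 50 mM phosphate buffer (pH 7.4), giving final concentrations of ~125 µg/mL prodrug and 10% DMSO. The solution was filtered and held at 37 °C in the HPLC autosampler, with injections at several times over 24 h. Percent remaining was calculated from prodrug peak area relative to t0.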

Data set [6] is described as follows: Stability of compound at pH 7.4 assessed as prodrug remaining level at 125 ug/ml incubated for 24 hrs by HPLC analysis. Format: physicochemical. To be noted: buffer, pH 7.4, 24 h, at 125 µg/mL. The method, boiled down: as §3
Data set [7] is described as follows: Cmax in beagle dog assessed as pibrentasvir1 level at 40 mg, po measured up to 24 hrs. It counts as ADME, organism-based, Canis lupus familiaris. Also noted: route oral, dose 40 mg, time <=24. Particulars: in vivo. The method, boiled down:
(§4)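 The dose equalled 40 mg PIB after adjustment for prodrug MW. Food was returned at 12 h. K2EDTA plasma was sampled at 0.25–24 h. Cmax is in ng/mL and AUC in ng·h/mL.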

Data set [8] is described as follows: AUC in beagle dog assessed as pibrentasvir1 level at 40 mg, po measured up to 24 hrs. It counts as ADME, organism-based, Canis lupus familiaris. Also noted: route oral, dose 40 mg, time <=24. Particulars: in vivo. The method, boiled down:
as §4

Data set [9] is described as follows: AUC in CD1 mouse assessed as pibrentasvir1 level at 6 mg/kg, po measured up to 24 hrs. It counts as ADME, organism-based. To be noted: in vivo. Also noted: route oral, dose 6 mg/kg, time <=24. The method, boiled down: as §1
Data set [10] can be described thus: Stability of compound at pH 7.4 assessed as prodrug remaining level at 125 ug/ml incubated for 3 hrs by HPLC analysis. Format: physicochemical. To be noted: buffer, pH 7.4, 3 h, at 125 µg/mL.
The nature of data set [11]: Apparent permeability in MDCK cells. Format: ADME, cell-based, Canis lupus familiaris. To be noted: dog.
Data set [12] is described as follows: Lipophilicity, logD of compound. Particulars: octanol/water. It counts as physicochemical.
The nature of data set [13]: Aqueous solubility of compound at pH 7. It counts as physicochemical.
Data set [14] in a line: Aqueous solubility of compound at pH 2. Format: physicochemical.
Data set [15] in a line: Protein binding in human plasma. Format: ADME, cell-free. Particulars: read-out: PPB (converted).
Data set [16] in a line: Cmax in beagle dog at 40 mg, po measured up to 24 hrs. It counts as ADME, organism-based, Canis lupus familiaris. Also noted: route oral, dose 40 mg, time <=24. Particulars: in vivo. The method, boiled down:
as §4

The nature of data set [17]: AUC in beagle dog at 40 mg, po measured up to 24 hrs. It counts as ADME, organism-based, Canis lupus familiaris. Also noted: route oral, dose 40 mg, time <=24. To be noted: in vivo. Put shortly:
as §4

The nature of data set [18]: Cmax in beagle dog at 40 mg, po dosed as phase 2 tablet measured up to 24 hrs. It counts as ADME, organism-based, Canis lupus familiaris. Also noted: route oral, dose 40 mg, time <=24. To be noted: in vivo. The method, boiled down: (§5)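 Fasted beagle dogs received the 40 mg phase 2 PIB tablet (amorphous drug in polymer support), crushed for dosing.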
Data set [19] can be described thus: AUC in beagle dog at 40 mg, po dosed as phase 2 tablet measured up to 24 hrs. Format: ADME, organism-based, Canis lupus familiaris. Particulars: in vivo. Also noted: route oral, dose 40 mg, time <=24. The method, boiled down: as §5
A short description of data set [20]: Cmax in CD1 mouse at 3 mg/kg, po measured up to 24 hrs. Format: ADME, organism-based. Also noted: route oral, dose 3 mg/kg, time <=24. To be noted: in vivo. Put shortly: (§6)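 CD-1 mice, fed ad libitum, were dosed orally at a prodrug-MW-adjusted dose equal to 3 mg/kg PIB, as a solution or suspension. Serial K2EDTA blood samples were taken from 0.25 to 24 h. Plasma was separated by centrifugation and kept frozen. PIB and prodrug levels were reported as Cmax (ng/mL) and AUC (ng·h/mL).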

A short description of data set [21]: AUC in CD1 mouse at 3 mg/kg, po measured up to 24 hrs. Format: ADME, organism-based. Also noted: route oral, dose 3 mg/kg, time <=24. Particulars: in vivo. Put shortly: as §6
Data set [22] can be described thus: AUC in CD1 mouse at 6 mg/kg, po measured up to 24 hrs. To be noted: in vivo. It counts as ADME, organism-based. Also noted: route oral, dose 6 mg/kg, time <=24. The method, boiled down: as §1
Data set [23] can be described thus: AUC in cynomolgus monkey at 2 mg/kg, po measured up to 12 hrs. It counts as ADME, organism-based, Macaca fascicularis. Also noted: route oral, dose 2 mg/kg, time <=12. To be noted: in vivo. The method, boiled down:
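Female cynomolgus monkeys were fasted overnight and dosed by gastric intubation with a suspension in 0.5% HPMC at 0.5 mL/kg. The dose was MW-adjusted to 2 mg/kg PIB equivalent, and food was returned at 4 h. Plasma was collected at intervals up to 12 h and assayed for PIB and prodrug to give AUC in ng·h/mL.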

Regarding `COC(=O)N[C@H](C(=O)N1CCC[C@H]1c1nc2cc(F)c([C@H]3CC[C@H](c4cc5nc([C@@H]6CCCN6C(=O)[C@@H](NC(=O)OC)[C@@H](C)OC)n(C(=O)OCCCOP(=O)(O)O)c5cc4F)N3c3cc(F)c(N4CCC(c5ccc(F)cc5)CC4)c(F)c3)cc2[nH]1)[C@@H](C)OC`, the Cmax in data set [1] came to 26 ng/mL; in data set [7] it was 196 ng/mL. Besides, the solubility (thermodynamic) in [2] was 631 µg/mL (≈ 487 µM); in data set [4], 23 µg/mL (≈ 17.8 µM). Also, in data set [3], the solubility is over 1000 µg/mL. The Stabilty in data set [5] is recorded as 54%; in [6], under 1%; in [10], under 20%. Moreover, the AUC in [8] amounted to 2140 ng·h/mL; in [9] it was 456 ng·h/mL.

`COC(=O)N[C@H](C(=O)N1CCC[C@H]1c1nc2cc([C@H]3CC[C@H](c4cc5nc([C@@H]6CCCN6C(=O)[C@@H](NC(=O)OC)[C@@H](C)OC)[nH]c5cc4F)N3c3cc(F)c(N4CCC(c5ccc(F)cc5)CC4)c(F)c3)c(F)cc2[nH]1)[C@@H](C)OC` [PIBRENTASVIR]: the Cmax in data set [1] turned out to be 408 ng/mL; in [16], 339 ng/mL; in data set [18], 239 ng/mL; in [7], 339 ng/mL; in [20], 280 ng/mL. The results for the solubility (thermodynamic) in data set [2] and in data set [4] were under 0.1 µg/mL and 422 µg/mL (≈ 379 µM), respectively. Besides, the Papp in [11] was under 1 ×10⁻⁶ cm/s. The log distribution coefficient (logD) in data set [12] is 5.7. For the same compound, the solubility is under 0.1 µg/mL in [13], 420 µg/mL (≈ 377 µM) in [14] and 169 µg/mL (≈ 152 µM) in data set [3]. The fraction unbound in [15] was under 0.001. Besides, the AUC at 24 h in [17] amounted to 3860 ng·h/mL; in data set [21] it was 5170 ng·h/mL; in data set [22], 6720 ng·h/mL. Moreover, the AUC in data set [19] was 2730 ng·h/mL; in [8], 3860 ng·h/mL; in [9], 6720 ng·h/mL. In data set [23], the AUC at 12 h worked out at 166 ng·h/mL.

Usually Cmax stands for the maximum level reached in the sampled fluid or tissue. By thermodynamic solubility is commonly meant the concentration in solution at equilibrium with solid. By solubility is commonly meant how much of the substance goes into solution per volume. The term AUC denotes the area under the concentration-time curve, a measure of exposure. Usually Papp stands for the rate of passage across a membrane or cell layer, normalised by area and donor concentration. By logD is commonly meant lipophilicity at a set pH, counting ionised and neutral species.
